Assay [1] concerns LRRK2 Ser910/Ser935 phosphorylation. The conditions noted are these: intraperitoneal doses of up to 100 mg/Kg; cited from earlier work.
The target of assay [2] is T1, GST-LRRKT[A2016T] (1,326–2,527) (Homo sapiens, UniProt Q5S007, A2016T).
T1 sequence (Q5S007 1326-2527 A2016T): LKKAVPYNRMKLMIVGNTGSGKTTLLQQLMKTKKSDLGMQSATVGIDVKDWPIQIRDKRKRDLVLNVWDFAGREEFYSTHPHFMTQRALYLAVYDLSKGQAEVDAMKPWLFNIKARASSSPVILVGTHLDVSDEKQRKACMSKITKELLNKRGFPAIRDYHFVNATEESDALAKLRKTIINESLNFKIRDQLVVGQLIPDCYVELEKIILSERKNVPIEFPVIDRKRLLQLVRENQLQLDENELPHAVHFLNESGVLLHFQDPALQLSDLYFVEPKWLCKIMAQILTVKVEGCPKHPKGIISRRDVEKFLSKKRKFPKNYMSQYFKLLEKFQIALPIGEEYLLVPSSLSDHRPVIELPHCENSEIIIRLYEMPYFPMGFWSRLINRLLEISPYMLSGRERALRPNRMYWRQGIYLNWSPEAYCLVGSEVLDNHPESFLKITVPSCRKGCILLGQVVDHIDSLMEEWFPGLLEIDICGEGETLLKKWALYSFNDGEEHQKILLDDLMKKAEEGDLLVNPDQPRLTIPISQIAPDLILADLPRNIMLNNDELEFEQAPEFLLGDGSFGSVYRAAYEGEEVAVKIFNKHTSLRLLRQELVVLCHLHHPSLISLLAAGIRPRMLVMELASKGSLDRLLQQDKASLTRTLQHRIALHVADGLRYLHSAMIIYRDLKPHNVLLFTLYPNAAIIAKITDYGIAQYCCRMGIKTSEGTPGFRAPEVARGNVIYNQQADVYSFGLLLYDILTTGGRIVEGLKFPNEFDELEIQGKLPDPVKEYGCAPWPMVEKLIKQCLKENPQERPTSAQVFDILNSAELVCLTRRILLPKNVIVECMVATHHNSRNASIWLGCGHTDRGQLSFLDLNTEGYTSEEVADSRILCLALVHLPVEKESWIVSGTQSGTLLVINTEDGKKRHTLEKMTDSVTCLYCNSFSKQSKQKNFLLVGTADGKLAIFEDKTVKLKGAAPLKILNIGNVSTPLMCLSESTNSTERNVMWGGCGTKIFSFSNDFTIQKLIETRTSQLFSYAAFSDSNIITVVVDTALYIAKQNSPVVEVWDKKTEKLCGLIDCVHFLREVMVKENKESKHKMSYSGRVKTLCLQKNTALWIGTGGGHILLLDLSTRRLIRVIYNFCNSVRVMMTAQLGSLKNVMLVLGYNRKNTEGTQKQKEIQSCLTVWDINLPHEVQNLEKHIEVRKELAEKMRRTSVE
Put plainly: Biochemical inhibition of GST-LRRK2[A2016T]. The conditions noted are these: 20 µM Nictide, 100 µM ATP.

Assay [3] concerns the target LRRK2 (Mus musculus, UniProt Q5S006). Put plainly: KiNativ chemical proteomics of tissues from treated animals, LRRK2. In kind it is in vivo. The conditions noted are these: for LRRK2 target engagement (KiNativ): spleen.
Assay [4] relates to GFP-LRRK2[A2016T] in HEK293 cells. Put plainly: Ser910/Ser935 phosphorylation in HEK293 cells, GFP-LRRK2[A2016T]. The following applies: 90 min. It counts as cell-based. A digest of the protocol: (§1)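 HEK293 cells stably expressing the GFP-tagged LRRK2 mutant were treated with DMSO or increasing concentrations of test compound for 90 min. A reference LRRK2 inhibitor at 1 μM served as control. Cell lysates were immunoblotted for LRRK2 phospho-Ser910, phospho-Ser935 and total LRRK2.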

Assay [5] relates to GFP-LRRK2[G2019S+A2016T] in HEK293 cells. Put plainly: Ser910/Ser935 phosphorylation in HEK293 cells, GFP-LRRK2[G2019S+A2016T]. It counts as cell-based. The following applies: 90 min. The method, boiled down:
as §1

The subject of assay [6] is LRRK2 Ser910/Ser935 phosphorylation. In kind it is in vivo, mouse. A digest of the protocol: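 Mice received the test compound intraperitoneally at 100, 50, 30 or 10 mg/kg. Brain, spleen and kidney were collected, and endogenous LRRK2 was resolved by SDS-PAGE. Blots were probed with phospho-specific antibodies to Ser910 and Ser935 and for total LRRK2, with quantitative analysis of the blots.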

The test system of assay [7] is JNK1/2/3. Briefly: KiNativ chemical proteomics of tissues from treated animals, JNK1/2/3. In kind it is in vivo, mouse.
For assay [8], the target named is T2, TBK1 (Mus musculus, UniProt Q9WUN2).
T2 sequence (Q9WUN2 1-729): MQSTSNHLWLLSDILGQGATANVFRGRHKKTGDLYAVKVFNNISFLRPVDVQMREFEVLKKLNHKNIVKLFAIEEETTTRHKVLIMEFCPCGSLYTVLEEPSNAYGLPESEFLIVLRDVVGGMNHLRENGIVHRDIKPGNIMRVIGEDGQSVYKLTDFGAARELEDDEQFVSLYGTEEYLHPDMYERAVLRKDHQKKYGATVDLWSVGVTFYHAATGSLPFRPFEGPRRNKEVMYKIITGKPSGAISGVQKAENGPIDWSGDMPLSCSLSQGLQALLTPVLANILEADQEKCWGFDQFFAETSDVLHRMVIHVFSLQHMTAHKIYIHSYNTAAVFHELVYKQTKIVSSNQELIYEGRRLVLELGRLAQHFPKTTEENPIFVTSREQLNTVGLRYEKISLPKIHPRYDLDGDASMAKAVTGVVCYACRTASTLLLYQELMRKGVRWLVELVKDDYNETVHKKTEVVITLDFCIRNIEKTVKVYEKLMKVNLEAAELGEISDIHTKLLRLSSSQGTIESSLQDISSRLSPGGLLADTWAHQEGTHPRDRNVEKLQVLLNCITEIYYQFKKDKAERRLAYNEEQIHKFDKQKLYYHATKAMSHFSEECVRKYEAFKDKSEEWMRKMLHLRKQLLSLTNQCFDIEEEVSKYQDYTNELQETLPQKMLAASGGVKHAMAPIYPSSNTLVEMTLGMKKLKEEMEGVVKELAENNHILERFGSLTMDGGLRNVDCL
Put plainly: KiNativ chemical proteomics of tissues from treated animals, TBK1. It counts as in vivo. The conditions noted are these: read-out: TBK1 inhibition (KiNativ).

Assay [9] concerns >150 protein and lipid kinases. Put plainly: KiNativ chemical proteomics, other kinases of the panel. In kind it is in vivo, mouse. The conditions noted are these: any dose (3–100 mg/kg).
Assay [10] has as its system panel of 451 kinases. Briefly: KinomeScan analysis. The conditions noted are these: 1 µM. It counts as binding.

Where two headings read alike, the source gives them in different places.

Sequence of LRRK2 (Q5S006 whole entry): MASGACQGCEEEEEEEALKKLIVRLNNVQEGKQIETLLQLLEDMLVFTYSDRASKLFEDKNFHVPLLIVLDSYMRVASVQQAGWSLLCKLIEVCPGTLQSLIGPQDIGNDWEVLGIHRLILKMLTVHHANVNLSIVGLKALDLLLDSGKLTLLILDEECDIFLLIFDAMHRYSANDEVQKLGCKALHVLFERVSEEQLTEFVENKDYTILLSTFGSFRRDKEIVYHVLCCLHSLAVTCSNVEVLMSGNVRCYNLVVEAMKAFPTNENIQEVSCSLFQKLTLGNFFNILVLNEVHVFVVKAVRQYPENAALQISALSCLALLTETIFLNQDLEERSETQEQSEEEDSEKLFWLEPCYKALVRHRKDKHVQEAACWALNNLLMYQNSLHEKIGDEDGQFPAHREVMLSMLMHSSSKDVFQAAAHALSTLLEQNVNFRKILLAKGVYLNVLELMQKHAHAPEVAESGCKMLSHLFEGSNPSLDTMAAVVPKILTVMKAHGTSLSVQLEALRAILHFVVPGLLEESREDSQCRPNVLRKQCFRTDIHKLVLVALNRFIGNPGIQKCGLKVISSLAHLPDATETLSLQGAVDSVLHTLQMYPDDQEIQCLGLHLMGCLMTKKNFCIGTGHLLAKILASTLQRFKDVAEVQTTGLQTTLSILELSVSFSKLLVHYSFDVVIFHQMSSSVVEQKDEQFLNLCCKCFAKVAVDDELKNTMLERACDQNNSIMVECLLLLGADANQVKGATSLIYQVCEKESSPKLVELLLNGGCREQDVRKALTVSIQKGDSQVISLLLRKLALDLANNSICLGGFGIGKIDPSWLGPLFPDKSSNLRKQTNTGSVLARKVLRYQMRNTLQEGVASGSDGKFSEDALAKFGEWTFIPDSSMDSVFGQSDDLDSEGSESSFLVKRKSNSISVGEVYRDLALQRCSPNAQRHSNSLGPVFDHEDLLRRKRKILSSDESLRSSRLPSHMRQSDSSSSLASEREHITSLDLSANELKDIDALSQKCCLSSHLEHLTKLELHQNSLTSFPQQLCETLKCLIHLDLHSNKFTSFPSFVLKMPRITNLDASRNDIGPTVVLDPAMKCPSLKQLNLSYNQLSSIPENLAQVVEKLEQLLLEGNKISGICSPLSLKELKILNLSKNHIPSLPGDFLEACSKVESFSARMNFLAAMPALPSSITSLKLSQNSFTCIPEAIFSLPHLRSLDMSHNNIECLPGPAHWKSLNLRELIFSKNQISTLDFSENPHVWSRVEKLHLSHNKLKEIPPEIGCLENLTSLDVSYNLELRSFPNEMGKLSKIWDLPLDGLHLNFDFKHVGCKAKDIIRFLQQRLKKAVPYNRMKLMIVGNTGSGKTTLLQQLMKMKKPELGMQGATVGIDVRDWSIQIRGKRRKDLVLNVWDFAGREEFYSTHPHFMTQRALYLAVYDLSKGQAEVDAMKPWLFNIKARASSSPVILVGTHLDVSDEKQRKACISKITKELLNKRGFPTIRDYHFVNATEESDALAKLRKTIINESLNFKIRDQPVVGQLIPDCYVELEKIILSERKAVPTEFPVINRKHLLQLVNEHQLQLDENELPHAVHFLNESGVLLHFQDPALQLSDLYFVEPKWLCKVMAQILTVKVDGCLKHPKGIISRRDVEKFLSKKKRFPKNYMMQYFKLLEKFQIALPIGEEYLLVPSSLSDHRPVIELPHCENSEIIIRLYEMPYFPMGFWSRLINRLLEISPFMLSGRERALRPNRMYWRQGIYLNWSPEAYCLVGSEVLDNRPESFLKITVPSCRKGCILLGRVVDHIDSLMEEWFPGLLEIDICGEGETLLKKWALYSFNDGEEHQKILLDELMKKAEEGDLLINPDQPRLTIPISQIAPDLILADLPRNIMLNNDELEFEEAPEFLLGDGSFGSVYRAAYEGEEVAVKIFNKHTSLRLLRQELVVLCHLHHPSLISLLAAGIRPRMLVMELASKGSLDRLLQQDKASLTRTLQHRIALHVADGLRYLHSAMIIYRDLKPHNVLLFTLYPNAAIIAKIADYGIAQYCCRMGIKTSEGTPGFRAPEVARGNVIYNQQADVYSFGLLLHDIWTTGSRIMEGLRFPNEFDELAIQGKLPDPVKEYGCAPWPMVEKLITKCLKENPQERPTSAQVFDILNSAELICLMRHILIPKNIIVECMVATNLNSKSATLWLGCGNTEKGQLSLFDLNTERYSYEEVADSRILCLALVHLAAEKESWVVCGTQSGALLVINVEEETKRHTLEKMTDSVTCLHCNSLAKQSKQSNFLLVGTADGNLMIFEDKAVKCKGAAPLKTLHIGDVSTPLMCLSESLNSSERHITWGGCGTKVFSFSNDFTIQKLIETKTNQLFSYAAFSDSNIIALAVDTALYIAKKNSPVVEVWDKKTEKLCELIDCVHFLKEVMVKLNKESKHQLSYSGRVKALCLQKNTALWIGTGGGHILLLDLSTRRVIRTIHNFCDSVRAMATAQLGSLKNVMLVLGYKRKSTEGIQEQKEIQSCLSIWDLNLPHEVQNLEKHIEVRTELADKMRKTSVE

Turning to `COc1cc(N2CCOCC2)ccc1Nc1ncc(F)c(Nc2ccccc2NS(C)(=O)=O)n1` [CZC-25146], in [1], the “inhibition of phosphorylation of Ser910 and Ser935 of LRRK2 in mouse brain” value (from here on “inhibition of phosphorylation … in mouse brain”) is “none of these compounds are capable of effectively inhibiting”.
Turning to `COc1cc(C(=O)N2CCC(N3CCN(C)CC3)CC2)ccc1Nc1ncc2c(n1)N(C)c1ccccc1C(=O)N2C` [LRRK2-IN-1, reference compound], in assay [2], the “effect of the A2016T mutation on inhibition” value was “dramatic resistance”. In addition, the “LRRK2 inhibition (KiNativ)” value in assay [3] (brain, 100 mg/kg) is “no LRRK2 inhibition”. Also, in [1], the “inhibition of phosphorylation … in mouse brain” value is reported as “none of these compounds are capable of effectively inhibiting”.
As to `CNc1nc(Nc2ccc(C(=O)N3CCOCC3)cc2OC)ncc1Cl` [Compound 4], the “effect of the A2016T mutation on inhibition” value in assay [2] was “maintains inhibition of the A2016T mutation”. Further, the “concentration inducing dephosphorylation of Ser910 and Ser935” value in [4] and in [5] was 1 to 3 µM in each case. In [6] (mouse brain, intraperitoneal delivery), the “lowest dose inhibiting Ser910 and Ser935 phosphorylation in mouse brain” value amounted to 50 mg/kg. Further, the “inhibition of LRRK2 Ser910/Ser935 phosphorylation in brain” value in assay [6] (mouse, intraperitoneal 10 mg/kg) was “partial inhibition”; in assay [6] (mouse, intraperitoneal 30 mg/kg), “partial inhibition”. For the same molecule, in assay [6] (mouse, intraperitoneal 50 mg/kg, all tissues), the “inhibition of LRRK2 Ser910/Ser935 phosphorylation in tissues” value is recorded as “near complete inhibition”. Moreover, in assay [6] (mouse, intraperitoneal 100 mg/kg, kidney, spleen and brain), the “dephosphorylation of Ser910 and Ser935 of LRRK2 in tissues” value was “near complete dephosphorylation”. The “LRRK2 target engagement (KiNativ)” value in assay [3] (10 mg/kg) is listed as 80–90%; in [3] (30–100 mg/kg), “greater than 90%”. The “JNK1/2/3 inhibition (KiNativ)” value in assay [7] (50 mg/kg) and in assay [7] (100 mg/kg) was 35–40% throughout. For the same molecule, the inhibition at 50 mg/kg in assay [8] lay in the range of 35 to 40%. In addition, the inhibition at 100 mg/kg in [8] is 35 to 40%. In addition, the “inhibition of kinases other than LRRK2 (KiNativ)” value in assay [9] was not above 50%. For the same molecule, the “interactions detected in KinomeScan” value in assay [10] was “no interactions detected with kinases other than G2019S LRRK2 with the exception of one mutant form of c-Kit (L576P)”.
As to `COc1cc(N2CCC(N3CCN(C)CC3)CC2)ccc1Nc1ncc(Cl)c(Nc2ccccc2S(=O)(=O)C(C)C)n1` [TAE684], the “inhibition of phosphorylation … in mouse brain” value in assay [1] is “none of these compounds are capable of effectively inhibiting”.

A word on the inhibition: it is how much of the control response was suppressed.
